Reference: ChEMBL document CHEMBL4513216, “Probing the Open Global Health Chemical Diversity Library for Multistage-Active Starting Points for Next-Generation Antimalarials” (ACS Infect Dis, 2020)

Assay: Toxicity liver stage against HepG2, at 10uM
Format: cell-based
Design: test concentration 10 uM, cell line HepG2-A16-CD81EGFP
Conditions: human, HepG2-A16-CD81EGFP cells; read-out: INHIBITION
Method in brief: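 Uninfected HepG2-A16-CD81EGFP cells, 3 × 10^3 per well, 1536-well, plated on prespotted compound at 10 μM final, parasite-free screening media added to match infected plates; puromycin 10 μM positive, DMSO 0.5% negative; run in parallel with 48 h PbLuc assay at 37 °C, 5% CO2; viability by CellTiter-Glo luminescence, normalized to controls.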

SMILES	cytotoxicity at 10 µM
NC(=O)Cn1ccc(O)c(Cc2ccc(Cl)cc2Cl)c1=O	8.85%
Cc1nc(C)c(CN2CCOC[C@H](Oc3ccccc3)C2)s1	7.53%
Nc1nc2c(c3c1C(=O)NC3=O)CCCC2	10.2%
O=C(CNC(=O)c1cnccn1)Nc1ncc[nH]1	-43.4%
CC(=O)Nc1cccc2c1ccn2CC(=O)Nc1n[nH]c(CC(C)C)n1	-0.473%
Cc1cc(=O)[nH]c(-n2nc(C)c(CCC(=O)NCc3cccs3)c2C)n1	10.3%
COc1ncc(NS(=O)(=O)c2ccc(OC)c(C)c2)c(OC)n1	34.8%
Cc1cc(S(=O)(=O)N2CCC(N3CCC(O)C3)CC2)c(Cl)cc1Cl (centres undefined)	0.944%
O=C(NC[C@H]1C[C@@H]2CN(C(=O)c3ccno3)C[C@@H]2O1)C1CCC1	-5.21%
Cn1cnc2c1C(C(=O)N1CCCO1)N(C(=O)c1ccccc1)CC2 (centres undefined)	-0.234%
COCC(=O)N1CCC2(CC1)CC(OC)CO2 (centres undefined)	-1.56%
CN(C)CC(=O)N1CCc2ncnc(-c3ccsc3)c2CC1	-12.3%
CCN1CC2(CC1=O)CN(C(=O)c1cccs1)CCN(C(=O)N(C)C)C2 (centres undefined)	2%
Cn1cc(CN2CC[C@]3(C[C@H](OCc4ccccn4)CO3)C2)cn1	-1.08%
CSC1=Nc2c(cnn2-c2ccc(C)cc2)C2=NCCCN12	10.3%
O=C(Cn1nc2c(cc1=O)CCCC2)NC(C(=O)O)c1ccccc1 (centres undefined)	5.7%
Cc1nn(C)cc1CN(C)C(=O)c1ccncc1	-5.51%
O=C(Nc1cnn(COc2ccc(F)cc2Cl)c1)C1CC1	-10.6%
Cc1cccc(Nc2ccc(C3CCCCN3)cn2)n1 (centres undefined)	-1.93%
Cc1csc(NC(=O)c2cnc(C3CCCN(C)C3)cn2)n1 (centres undefined)	-21.3%
CC(C)Oc1ccc(CN2CCC(c3n[nH]c4ncccc34)CC2)cc1	-21.4%
O=C(c1cnccn1)N1CCCC(Cc2cccc3ncccc23)C1 (centres undefined)	12%

SMILES	cytotoxicity at 10 µM
COc1cc(CNc2cnn(C(C)(C)C)c(=O)c2Cl)ccn1	55.9%
Cc1ccc(-c2nc(CC(=O)NCC3CCOC3)cs2)o1 (centres undefined)	-43%
Cc1nc(-c2ccccc2)ccc1C(=O)N1CCN(CCO)CC1	-53.9%
CC(C)C(NCc1ccc(Cn2cncn2)cc1)c1ccc(F)cn1 (centres undefined)	-0.593%
Cc1ccc(CN2CCS(=O)(=O)C(C)(C)C2)cc1C	1.05%
CC(CNC(=O)c1cnccn1)Oc1ccc(F)cc1 (centres undefined)	-2.55%
N#Cc1csc(CN(CC(=O)N2CCCC2)CC2CCCO2)c1 (centres undefined)	-6.26%
COc1ccc(CNC(C)c2ccc(Cl)c(Cl)c2)c(OC)c1OC (centres undefined)	14.2%
Cc1[nH]ncc1CCCNC(=O)Nc1ccc2c(c1)OC1(CCCC1)O2	18.6%
O=S(=O)(NCCCN1CCCC1)c1cc(F)cc(F)c1	8.84%
CCOCCC1(C(=O)N2CCCC(c3ncc[nH]3)C2)CCCC1 (centres undefined)	-1.7%
COc1cccc(CN(C)CC2=Nc3ccccc3S(=O)(=O)N2)c1	36.4%
Cc1ccsc1CN(C)c1nc2c(cnn2C(C)(C)C)c(=O)[nH]1	33.3%
CCCN(CCC)S(=O)(=O)c1cc(NC(C)=O)ccc1C	-148%
CCOc1ccc(OCC)c(NCc2cc(C)on2)c1	-40.1%
FC(F)(F)c1cccc(N2CCC(NCc3cccnc3)CC2)c1	-64.5%
Cc1cc(NC(=O)NC2CCN(C(C)C)CC2)c2ncccc2c1	9.67%
Cn1cc(CCNCC2CNc3ccnn3C2)cn1 (centres undefined)	3.34%
COCCS(=O)(=O)NC(C)c1ccc(-n2nc(C)cc2C)cc1 (centres undefined)	1.91%
Cc1cccc(NCc2ncc(C(C)(C)C)o2)c1	24.3%
COc1ccc(C(C)N2CCC(CNC(C)=O)CC2)cc1Cl (centres undefined)	-51.5%
O=C(CCc1ccccc1)N1CCCCC1C1OCCO1 (centres undefined)	-45.1%

SMILES	cytotoxicity at 10 µM
COc1ncccc1CN1Cc2nccn2CC(CN2CCCC2)C1 (centres undefined)	-103%
O=C(CC1CC1)N[C@@H]1CN(C(=O)c2ccoc2)C[C@@H]2CCCO[C@@H]21	-104%
COCC(=O)N1CCCC2(CCN(c3ccccc3)C2=O)C1 (centres undefined)	-74.3%
CC(C)Nc1ncnc2c1CCN(C(=O)c1ccc[nH]1)CC2	-77.6%
CCC1=N[C@@]2(CC[C@@H]3CN(C(=O)NCc4ccccc4C)C[C@@H]32)C(=O)N1	-71.1%
O=S(=O)(c1ccccc1)N1CCC2(CCCN2CC2CCCC2)C1 (centres undefined)	4.4%
CCCn1c(C)c(CC(=O)NCCC(N)=O)c2c1CC(C)(C)CC2=O	9.36%
CC(C)c1cc(C(=O)NCC2CCCN(c3ncccn3)C2)n(C)n1 (centres undefined)	17.2%
CN(C)c1nc2c(c(N(C)Cc3n[nH]c4c3CCCC4)n1)CCNCC2	3.2%
Cn1ncc(N2CCOC(CCNC(=O)NC(C)(C)C)C2)cc1=O (centres undefined)	22.6%
CCc1ccc(CCNc2ncnc3c2CCN(C(=O)C2CC2)C3)cc1	36.9%
c1cc(-c2nc3c(c(NCCn4ccnn4)n2)CCNCC3)ccn1	-56.4%
CCC(Nc1nc(C)nc2onc(C)c12)c1nc(C)c(C)s1 (centres undefined)	37.2%
CC(C)[C@@H]1CN(C(=O)c2ccc3c(c2)CCCO3)C[C@H]1NS(C)(=O)=O	-6.53%
CCc1cn[nH]c1C1CCN(c2cc(C)c3ccc(OC)cc3n2)CC1	18.7%
COCCC1(C(=O)O)CCCN(C(=O)c2cc(C)oc2C)C1 (centres undefined)	-5.89%
Cc1[nH]c2ccccc2c1CCNc1ncnc2c1CCNCC2	-37.5%
COc1ccc(F)c(CN2CCCC(O)(CNCC(C)(C)C)C2=O)c1 (centres undefined)	12.2%
CCCn1ncc(C2CC(=O)NCc3nc4cc(C)ccn4c32)c1C (centres undefined)	-3.21%
CC(C)(CNc1cccc(Cl)c1)NC(=O)C1CCCN(CC(N)=O)C1 (centres undefined)	-1.46%
CCN1CC2(CCC1=O)CCN(C(=O)C(O)c1cccc(Cl)c1)CC2 (centres undefined)	0.636%
CN(CC1(CO)CCCC1)c1nc2c(c(=O)[nH]1)Cc1ccccc1OC2	11.7%

SMILES	cytotoxicity at 10 µM
CC(C)N1CCCC2(CCN(Cc3noc(C4CCCC4)n3)C2)C1=O (centres undefined)	2.24%
Cc1ccc(Oc2ncccc2CNS(=O)(=O)N2CCOCC2)cn1	9.83%
CCc1nnc(CN(C)Cc2cccc(C(=O)Nc3nccs3)c2)o1	-2.97%
CC(CN1CCC2(CC1)N=C(c1cccnc1)NC2=O)c1ccccc1 (centres undefined)	4.5%
COC[C@@]12CC[C@@H](N3CCOCC3)C[C@H]1CCN(c1cc(C)ccn1)C2	-3.53%
CC(C)c1ccc(NC2CCCN(Cc3ccncc3)C2)cc1 (centres undefined)	-10.8%
CN(Cc1ccno1)C(=O)c1cccc(CC2CCNCC2)c1	-15.9%
CN(CC1(CO)CC1)C(=O)C1CCC(=O)N(Cc2ccc(Cl)cc2)C1 (centres undefined)	-5.14%
CC[C@H](C)[C@@H](CO)NC(C)Cc1ccc(Cl)cc1 (some centres undefined)	-10.6%
CCc1cc(N2CCC3(CCCNC3=O)C2)nc(N2CCOCC2)n1 (centres undefined)	-0.28%
Cc1cc(=O)n(CC(=O)NC2CCCCC2)c2ccccc12	0.126%
COCCN1CCCC2(CCN(c3ncnc(C)c3C)C2)C1=O (centres undefined)	33.4%
Cc1cccc(C2CC(=O)Nc3c2c(=O)[nH]n3C(C)C)c1 (centres undefined)	-3.33%
CC(=O)Nc1cccc(-c2ccccc2CCN)c1	-5.85%
CCCOC(C)Cn1ccc2[nH]c(=O)c(C#N)cc2c1=O (centres undefined)	7.39%
CCCc1cc(CNC2CCN(c3cc(C)nc(N)n3)CC2)on1	-6.17%
CCN(CC)CCCN1CCN(c2nc(C)cnc2C)CC1	-31%
CC(=O)c1ccc(N2CCCC(CO)(CCOc3ccccc3)C2)nc1 (centres undefined)	3.15%
Cn1c(CN2CCCC2)nnc1C1CCCN(C(=O)C2CCOCC2)C1 (centres undefined)	-17%
Nc1cc2c(nn1)CCN(C(=O)CCCC1CCCCC1)C2	-0.0113%
CCNc1cc2c(nn1)CCN(C(=O)c1cc3cccc(C)c3o1)C2	-8.06%
CCOCCCn1c(NC(=O)c2scnc2C)nc2ccccc21	5.9%

SMILES	cytotoxicity at 10 µM
CC(C)(C)n1cc(C(=O)N2CCN(Cc3ccccc3F)CC2)cn1	10.6%
Cc1nc(CN(C)C2CCN(Cc3ccc4ccccc4n3)C2)no1 (centres undefined)	-2.23%
Cc1cc(N2CCC(Cc3ccccc3)CC2)nc(-c2ccncc2)n1	-2.68%
Cc1ccc(CN(CCCn2ccnc2)Cc2c[nH]nc2C(C)(C)C)s1	-3.91%
O=C(c1ccoc1)N1CCOC2(COCCN(CC3CC3)C2)C1 (centres undefined)	7.57%
Cc1cc(CN2C[C@@H]3CCCO[C@@H]3[C@H](N(C)C(C)C)C2)no1	2.44%
COc1ccc(CNC(C)c2cccc(Br)c2)c(OC)c1OC (centres undefined)	9.75%
COc1ccccc1CNC(C)c1ccc(-n2ccnc2)cc1 (centres undefined)	5.25%
CCc1ccc(S(=O)(=O)N2Cc3c(CN(C)C)nn(C)c3C2)cc1	-106%
CC(C)Nc1nc2c(cc1C(=O)NCC1CC1)CCN(CC1CC1)CC2	46.5%
CN(C)CCN1CCCC12CCN(Cc1nccn1C)CC2	-99.1%
CC(C)COCc1cncc2c1CCN(Cc1cnn(C)c1)C2	-7.96%
O=C(Nc1cccc(CNCc2csc(Br)c2)c1)C1CC1	7.97%
CC(C)N1CCCn2c(nc(CNC(=O)c3nccn3C)cc2=O)C1	2.84%
c1ccc(COC[C@@H]2CCC[C@@]23CNCCO3)nc1	-105%
CN(C)CCN1C(=O)CC[C@@H]2[C@H]1CCN2C(=O)c1ccc(C#N)cc1	-7.82%
c1cncc(N2CCCn3nnc(CN4CCCCC4)c3C2)c1	1.24%
O=C(c1cc(C2CC2)on1)N1C[C@@H]2COC[C@]2(COc2cccnc2)C1	-89.7%
Fc1cnc(N2CCOC3(CCN(Cc4ccsc4)CC3)C2)nc1	2.6%
OC1(Cn2ccc3ncccc32)CCN(Cc2ccccc2F)CC1	-5.33%
CCNc1c(NC(=O)NCCOC)c(=O)oc2ccccc12	-2.89%
